Source: ChEMBL document CHEMBL1126865, “Structure-activity relationship within a series of pyrazolidinone antibacterial agents. 2. Effect of side-chain modification on in vitro activity and pharmacokinetic parameters” (J Med Chem, 1993)
In brackets after ≈: the same amount, converted by molar mass.

Legend:
[1] = system: Monkey; assay: Plasma half-life in monkey after intravenous administration; assay type: functional, organism-based; conditions: Cercopithecidae
Procedure, shortened: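 Male rhesus monkeys (n = 3) dosed iv at 30 mg/kg in 0.9% saline; plasma sampled from cephalic vein over 3 h. Drug levels by agar well diffusion bioassay (E. coli ATCC4157 or Proteus providentia XC24) against standard curves in spiked plasma. Samples stored at -70 °C. Half-life = 0.693/β, β the terminal slope of plasma vs time curve.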

[2] = Plasma half-life in human after intravenous administration; assay type: ADME, organism-based
[3] = system: Rattus norvegicus; assay: (§1) Plasma half-life in rats after intravenous administration; assay type: functional, organism-based
Procedure, shortened: (§2)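 Male Sprague-Dawley rats were given 20 mg/kg IV in 0.9% saline through an indwelling jugular cannula, which was also used for serial blood sampling. Plasma and cumulative urine (citrate pH 6.5, metabolism cages) were collected over 6 h and stored at -70 °C. Levels were measured by agar well diffusion bioassay against standard curves in plasma or citrate. Half-life = 0.693/β; recovery as % of dose.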

[4] = Urinary recovery in male rats after iv administration of 20 mg/kg; assay type: ADME, organism-based; design: dose 20 mg/kg, route intravenous; conditions: rat, urine; procedure, shortened: as §2
[5] = system: Pseudomonas aeruginosa; assay: In vitro antibacterial activity against Pseudomonas PS72; assay type: functional
[6] = system: Haemophilus influenzae; assay: In vitro antibacterial activity against Haemophilus influenza C.L; assay type: functional
[7] = Urinary recovery in male CD-1 mice after po administration of 20 mg/kg; assay type: ADME, organism-based; design: dose 20 mg/kg, route oral; conditions: CD-1, mouse, urine
Procedure, shortened: (§3)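 Male CD-1 mice received 20 mg/kg in 0.9% saline, orally or subcutaneously. Cumulative urine over 0–4 h was collected from metabolism cages into 0.1 M sodium citrate, pH 6.5, and stored at -70 °C. Drug levels were measured by agar well diffusion bioassay (E. coli ATCC4157 or Proteus providentia XC24) against spiked standard curves. Half-life = 0.693/β (terminal slope); urinary recovery as % of dose.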

[8] = as §1; assay type: ADME, organism-based; conditions: rat; procedure, shortened: as §2
[9] = system: Escherichia coli; assay: Minimum inhibitory concentration against Escherichia coli EC14 after po administration in mice; assay type: functional
[10] = system: Streptococcus pneumoniae; assay: In vitro antibacterial activity against Streptococcus pneumoniae PARK; assay type: functional
[11] = Maximum concentration in male CD-1 mice after sc administration of 20 mg/kg; assay type: ADME, organism-based; design: dose 20 mg/kg, route subcutaneous; conditions: CD-1, mouse, in vivo; procedure, shortened: as §3
[12] = system: Streptococcus pyogenes; assay: Effective dose against Streptococcus pyogenes (C203) after sc administration in mice; assay type: functional
[13] = system: Streptococcus pyogenes; assay: Minimum inhibitory concentration against Streptococcus pyogenes (C203) after sc administration in mice; assay type: functional
[14] = system: Staphylococcus epidermidis; assay: In vitro antibacterial activity against Staphylococcus epidermidis 222; assay type: functional
[15] = system: Streptococcus pyogenes; assay: Minimum inhibitory concentration against Streptococcus pyogenes (C203) after po administration in mice; assay type: functional
[16] = system: Escherichia coli; assay: Effective dose against Escherichia coli EC14 after po administration in mice; assay type: functional
[17] = system: Streptococcus pyogenes; assay: Effective dose against Streptococcus pyogenes (C203) after po administration in mice; assay type: functional
[18] = system: Klebsiella pneumoniae; assay: In vitro antibacterial activity against Klebsiella X26; assay type: functional
[19] = Half-life period in male rats after iv administration of 20 mg/kg; assay type: ADME, organism-based; design: dose 20 mg/kg, route intravenous; conditions: rat, in vivo; procedure, shortened: as §2
[20] = system: Escherichia coli; assay: Effective dose against Escherichia coli EC14 after sc administration in mice; assay type: functional
[21] = system: Staphylococcus aureus; assay: In vitro antibacterial activity against Staphylococcus aureus X1.1; assay type: functional
[22] = Plasma binding expressed as percentage in rats […]; assay type: ADME, organism-based; conditions: rat, iv, read-out: Plasma binding (converted)
Procedure, shortened: (§4)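 Binding was measured in vitro in pooled Sprague-Dawley rat plasma at a drug concentration of 20 μg/mL by ultrafiltration and reported as % bound.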

[23] = system: Escherichia coli; assay: In vitro antibacterial activity against Escherichia coli EC14; assay type: functional
[24] = Maximum concentration in male rats after iv administration of 20 mg/kg; assay type: ADME, organism-based; design: dose 20 mg/kg, route intravenous; conditions: rat, in vivo; procedure, shortened: as §2
[25] = system: Escherichia coli; assay: Minimum inhibitory concentration against Escherichia coli EC14 after sc administration in mice; assay type: functional
[26] = system: Klebsiella aerogenes; assay: In vitro antibacterial activity against Enterobacter aerogenes C32; assay type: functional
[27] = Half-life period in male CD-1 mice after sc administration of 20 mg/kg; assay type: ADME, organism-based; design: dose 20 mg/kg, route subcutaneous; conditions: CD-1, mouse, in vivo; procedure, shortened: as §3
[28] = Urinary recovery expressed as percentage dose in male CD-1 mice after po administration of 20 mg/kg; assay type: ADME, organism-based; design: dose 20 mg/kg, route oral; conditions: CD-1, mouse, urine; procedure, shortened: as §3
[29] = Urinary recovery expressed as percentage dose in male rats after iv administration of 20 mg/kg; assay type: ADME, organism-based; design: dose 20 mg/kg, route intravenous; conditions: rat, urine; procedure, shortened: as §2
[30] = Plasma binding in male rats […] expressed as percentage of plasma binding; assay type: ADME, organism-based; conditions: rat, iv, read-out: Plasma binding (converted); procedure, shortened: as §4

| MIC [5] | MIC [6] | half-life [8] | MIC [9] | MIC [10] | Cmax [11] | MIC [13] | MIC [14] | MIC [15] | MIC [18] | half-life [19] | MIC [21] | MIC [23] | Cmax [24] | MIC [25] | MIC [26] | Structure (SMILES) | ED50 [12] | ED50 [16] | ED50 [17] | ED50 [20] | also measured |
| --- | --- | --- | --- | --- | --- | --- | --- | --- | --- | --- | --- | --- | --- | --- | --- | --- | --- | --- | --- | --- | --- |
|  |  |  |  |  |  |  |  |  |  |  |  |  |  |  |  | Cn1nnnc1SCC1=C(C(=O)O)N2C(=O)[C@@H](NC(=O)[C@H](O)c3ccccc3)[C@H]2SC1 [CEFAMANDOLE] |  |  |  |  | T1/2 [1]: 34 min; half-life [2]: 48 min; T1/2 [3]: 15 min |
| > 128 µg/mL | 0.5 µg/mL (≈ 1.12 µM) | 25 min | 0.06 µg/mL (≈ 0.135 µM) | 0.25 µg/mL (≈ 0.562 µM) | 53.8 µg/mL | 0.03 µg/mL (≈ 0.0675 µM) | 64 µg/mL (≈ 144 µM) | 0.03 µg/mL (≈ 0.0675 µM) | 0.125 µg/mL (≈ 0.281 µM) | 24.7 min | 32 µg/mL (≈ 72 µM) | 0.06 µg/mL (≈ 0.135 µM) | 120 µg/mL | 0.06 µg/mL (≈ 0.135 µM) | 0.25 µg/mL (≈ 0.562 µM) | CO/N=C(\C(=O)NC1CN2CC(S(C)(=O)=O)=C(C(=O)O)N2C1=O)c1csc(N)n1 (stereo unspecified) | 1.8 mg/kg | 7.93 mg/kg | 13.5 mg/kg | < 0.625 mg/kg | dose excreted [4]: 80.4%; dose excreted [7]: < 2%; fraction unbound [22]: 0.78; half-life [27]: 10.6 min |
| > 128 µg/mL | 0.5 µg/mL (≈ 1.28 µM) | 18 min | 0.25 µg/mL (≈ 0.639 µM) | 0.25 µg/mL (≈ 0.639 µM) | 71 µg/mL | 0.25 µg/mL (≈ 0.639 µM) | 64 µg/mL (≈ 164 µM) | 0.25 µg/mL (≈ 0.639 µM) | 0.25 µg/mL (≈ 0.639 µM) | 17.9 min | 64 µg/mL (≈ 164 µM) | 0.25 µg/mL (≈ 0.639 µM) | 120 µg/mL | 0.25 µg/mL (≈ 0.639 µM) | 1 µg/mL (≈ 2.56 µM) | CO/N=C(\C(=O)N[C@H]1CN2CC(C#N)=C(C(=O)O)N2C1=O)c1csc(N)n1 | 0.625 mg/kg | 7.87 mg/kg | 6.68 mg/kg | 0.67 mg/kg | dose excreted [28]: < 2%; dose excreted [29]: 87.8%; fraction unbound [30]: 0.585; half-life [27]: 12.2 min |
